Data: ChEMBL document CHEMBL1159084, “Synthesis and structure-activity relationship of 1,2,4-triazole-containing diarylpyrazolyl carboxamide as CB1 cannabinoid receptor-ligand” (Bioorg Med Chem, 2010)

How the values were obtained:
Cannabinoid receptor 1 [1] = molecular target: Cannabinoid receptor 1 (Rattus norvegicus, UniProt P20272); test: Displacement of [3H]CP-55940 from CB1 receptor in Sprague-Dawley rat cerebellar membrane; parameters: species or system Cerebellum
Outline: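 Membranes came from cerebella of male Sprague Dawley rats (200–300 g), homogenized in TME buffer (50 mM Tris–HCl, 1 mM EDTA, 3 mM MgCl2, pH 7.4) and spun at 48,000g for 30 min at 4 °C. They were incubated 1 h at 30 °C in TME with 0.5% fatty-acid-free BSA, then filtered on PEI-soaked GF/B, washed and counted by scintillation. IC50 values are from single determinations.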

Cannabinoid receptor 2 = Cannabinoid receptor 2 (Homo sapiens, UniProt P34972); test: Displacement of [3H]WIN-55212-2 from human recombinant CB2 receptor expressed in CHO-K1 cell membrane; assay type: cell membranes
Outline: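 CB2 membranes were from CHO K-1 cells transfected with human CB2, prepared in TME buffer (pH 7.4) and incubated with 3 nM [3H]WIN55,212-2 in TME plus 0.5% fatty-acid-free BSA for 1 h at 30 °C. Bound label was filtered on PEI-soaked GF/B, washed with ice-cold buffer containing 0.1% BSA, and counted by scintillation. IC50 values are from single determinations.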

[2] = Selectivity for Sprague-Dawley rat CB1 receptor over human recombinant CB2 receptor
Outline: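 Selectivity is the ratio of the hCB2 IC50 to the rCB1 IC50. The hCB2 IC50 came from CHO-K1 membrane displacement of [3H]WIN55,212-2, and the rCB1 IC50 from rat cerebellar membrane binding. Both binding assays ran 1 h at 30 °C with filtration and scintillation counting.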

Cannabinoid receptor 1 [3] = molecular target: Cannabinoid receptor 1 (Homo sapiens, UniProt P21554); test: Inverse agonist activity at human recombinant CB1 receptor expressed in CHO cells by luciferase reporter gene assay; assay type: functional, cell-based
Chain of Cannabinoid receptor 1 (Homo sapiens, UniProt P21554) (P21554 whole entry): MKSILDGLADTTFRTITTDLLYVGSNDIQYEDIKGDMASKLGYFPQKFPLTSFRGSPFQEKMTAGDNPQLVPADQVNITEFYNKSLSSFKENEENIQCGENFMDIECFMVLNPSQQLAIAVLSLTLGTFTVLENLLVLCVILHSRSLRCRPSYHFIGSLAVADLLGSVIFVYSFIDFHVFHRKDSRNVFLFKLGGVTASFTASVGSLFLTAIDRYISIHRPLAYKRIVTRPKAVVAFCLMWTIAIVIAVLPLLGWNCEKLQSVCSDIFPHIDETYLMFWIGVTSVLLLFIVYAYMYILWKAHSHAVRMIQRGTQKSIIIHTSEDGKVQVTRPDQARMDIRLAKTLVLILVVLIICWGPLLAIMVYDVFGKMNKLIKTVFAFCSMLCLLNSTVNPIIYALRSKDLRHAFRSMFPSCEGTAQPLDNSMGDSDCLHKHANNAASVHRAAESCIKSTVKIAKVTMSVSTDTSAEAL

Chain of Cannabinoid receptor 1 (Rattus norvegicus, UniProt P20272) (P20272 whole entry): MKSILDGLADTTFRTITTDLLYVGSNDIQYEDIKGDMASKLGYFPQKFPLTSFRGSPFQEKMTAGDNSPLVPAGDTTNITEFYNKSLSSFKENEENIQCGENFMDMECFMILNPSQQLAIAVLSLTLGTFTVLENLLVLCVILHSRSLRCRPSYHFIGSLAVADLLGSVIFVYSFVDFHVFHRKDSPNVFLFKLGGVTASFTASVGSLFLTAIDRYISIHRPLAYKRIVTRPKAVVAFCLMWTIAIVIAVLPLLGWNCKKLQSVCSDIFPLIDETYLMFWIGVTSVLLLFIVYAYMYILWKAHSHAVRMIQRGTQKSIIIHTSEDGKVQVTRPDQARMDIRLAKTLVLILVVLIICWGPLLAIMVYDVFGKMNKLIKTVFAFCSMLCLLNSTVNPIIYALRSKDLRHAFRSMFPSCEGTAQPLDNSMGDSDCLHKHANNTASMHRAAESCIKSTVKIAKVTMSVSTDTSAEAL
Chain of Cannabinoid receptor 2 (P34972 whole entry): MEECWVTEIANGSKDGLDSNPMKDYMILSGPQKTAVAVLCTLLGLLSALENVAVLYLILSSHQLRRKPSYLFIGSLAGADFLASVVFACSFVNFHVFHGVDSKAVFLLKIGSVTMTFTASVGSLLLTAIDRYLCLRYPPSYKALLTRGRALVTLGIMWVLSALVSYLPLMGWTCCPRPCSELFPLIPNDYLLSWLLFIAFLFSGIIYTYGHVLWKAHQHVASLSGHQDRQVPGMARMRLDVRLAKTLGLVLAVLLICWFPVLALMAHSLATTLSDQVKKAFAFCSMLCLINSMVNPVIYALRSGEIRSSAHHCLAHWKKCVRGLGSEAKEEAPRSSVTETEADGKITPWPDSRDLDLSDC

IC50 (Cannabinoid receptor 1 [1]) [nM] | IC50 (Cannabinoid receptor 2) [nM] | Ratio IC50 [2] | IC50 (Cannabinoid receptor 1 [3]) [nM] | SMILES
1.1 | 1790 | 1630 | 2.51 | CC(NC(=O)c1nn(-c2ccccc2Cl)c(-c2ccc(Br)cc2)c1Cn1cncn1)c1ccc(Br)cc1 (stereo not given)
2 | 3330 | 1660 |  | CC(NC(=O)c1nn(-c2ccccc2Cl)c(-c2ccc(Cl)cc2)c1Cn1cncn1)c1ccc(Cl)cc1Cl (stereo not given)
1.6 | 4060 | 2540 |  | O=C(NC1CCCCC1)c1nn(-c2ccccc2Cl)c(-c2ccc(Br)cc2)c1Cn1cncn1
2.28 | 296 | 130 |  | O=C(c1nn(-c2ccccc2Cl)c(-c2ccc(Br)cc2)c1Cn1cncn1)N1CCN(c2cccc(Cl)c2)CC1
1.8 | 3510 | 1950 |  | CC(NC(=O)c1nn(-c2ccccc2Cl)c(-c2ccc(Cl)cc2)c1Cn1cncn1)c1ccc(Br)cc1 (stereo not given)
2.2 | 2420 | 1100 |  | CC(NC(=O)c1nn(-c2ccccc2Cl)c(-c2ccc(Br)cc2)c1Cn1cncn1)c1ccc(Cl)cc1Cl (stereo not given)
2.22 | 582 | 262 |  | O=C(c1nn(-c2ccccc2Cl)c(-c2ccc(Br)cc2)c1Cn1cncn1)N1CCN(c2cccc(Cl)c2Cl)CC1
1.98 | 3200 | 1620 |  | O=C(NC1(c2ccccc2)CC1)c1nn(-c2ccccc2Cl)c(-c2ccc(Br)cc2)c1Cn1cncn1
1.4 | 6480 | 4630 | 28.2 | CC(NC(=O)c1nn(-c2ccc(Cl)cc2Cl)c(-c2ccc(Br)cc2)c1Cn1cncn1)c1ccc(Br)cc1 (stereo not given)
1.7 | 2570 | 1510 |  | O=C(NC1(c2ccc(Cl)cc2)CC1)c1nn(-c2ccccc2Cl)c(-c2ccc(Br)cc2)c1Cn1cncn1

SMILES | IC50 (Cannabinoid receptor 1 [1]) [nM] | IC50 (Cannabinoid receptor 2) [nM] | Ratio IC50 [2] | IC50 (Cannabinoid receptor 1 [3]) [nM]
Cc1cccc(N2CCN(C(=O)c3nn(-c4ccccc4Cl)c(-c4ccc(Br)cc4)c3Cn3cncn3)CC2)c1C | 2.07 | 547 | 264 | 
